According to ChEMBL document CHEMBL4425157, “New antibacterial agents: Hybrid bioisoster derivatives as potential E. coli FabH inhibitors” (Bioorg Med Chem Lett, 2016):
pIC50: −log10 of the molar value. Converted amounts (≈) assume the structure as drawn. The source made the active and inactive calls. No cut-off for these calls is given here.

Key:
Staphylococcus aureus = experiment: Antibacterial activity against Staphylococcus aureus ATCC 29213 by broth microdilution method; type: functional
Candida albicans = experiment: Antifungal activity against Candida albicans ATCC 10231 by broth dilution method; type: functional
Escherichia coli = experiment: Antibacterial activity against Escherichia coli ATCC 25922 by broth microdilution method; type: functional
How it was run: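 MIC read by broth microdilution, run in duplicate.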

[1] = Induction of nitrite formation at 100 uM measured after 1 hr in presence of L-cysteine by Griess assay; type: functional
How it was run: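 Compound at 100 µM incubated with 5 mM L-cysteine in 50 mM phosphate buffer pH 7.4/methanol (1:1), 1 h at 37 °C; aliquots taken and nitrite quantified by Griess reaction.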

Vero = experiment: Cytotoxicity against african green monkey Vero cells assessed as reduction in cell viability measured after 72 hrs by MTS assay; type: cell-based; conditions: Chlorocebus sabaeus
How it was run: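 Vero cells exposed to compounds, with viability read by MTS assay; IC50 derived from the viability data.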

[2] = Growth inhibition of african green monkey Vero cells at highest concentration measured after 72 hrs by MTS assay relative to control; type: cell-based; conditions: chlorocebus sabaeus, read-out: GI
How it was run: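 Vero cells in MTS viability assay; the value is the percentage growth inhibition at the highest compound concentration tested.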

Row | Molecule | MIC (Staphylococcus aureus) | MIC (Candida albicans) | MIC (Escherichia coli) | Activity [1] | pIC50 (Vero) | inhibition at 72 h [2]
1 | Cc1c(/C=N/NS(=O)(=O)c2ccc([N+](=O)[O-])cc2)no[n+]1[O-] | > 100 µM | > 100 µM | > 300 µM | inactive | < 4.00 | 0%
2 | CC1(C)S[C@@H]2[C@H](NC(=O)[C@H](N)c3ccccc3)C(=O)N2[C@H]1C(=O)O [AMPICILLIN] | 1.1 µM (≈ 0.384 µg/mL) | – | 9.59 µM (≈ 3.35 µg/mL) | – | – | –
3 | C[C@@H]1[C@H](O)[C@@H](C)/C=C/C=C/C=C/C=C/C=C/C=C/C=C/[C@H](O[C@@H]2O[C@H](C)[C@@H](O)[C@H](N)[C@@H]2O)C[C@@H]2O[C@](O)(C[C@@H](O)C[C@@H](O)[C@H](O)CC[C@@H](O)C[C@@H](O)CC(=O)O[C@H]1C)C[C@H](O)[C@H]2C(=O)O [AMPHOTERICIN B] | – | 0.027 µM (≈ 0.025 µg/mL) | – | – | – | –
4 | Cc1c(/C=N/NS(=O)(=O)c2ccccc2)no[n+]1[O-] | > 100 µM | > 100 µM | 10.7 µM (≈ 3.03 µg/mL) | inactive | < 4.00 | 63.4%
5 | GENTAMICIN | 0.076 µM | – | < 0.02 µM | – | – | –
6 | CO[C@H]1/C=C/O[C@@]2(C)Oc3c(C)c(O)c4c(O)c(c(/C=N/N5CCN(C)CC5)c(O)c4c3C2=O)NC(=O)/C(C)=C\C=C\[C@H](C)[C@H](O)[C@@H](C)[C@@H](O)[C@@H](C)[C@H](OC(C)=O)[C@@H]1C [RIFAMPIN] | – | – | – | – | < 4.00 | 44.8%
7 | COc1ccc(S(=O)(=O)N/N=C/c2no[n+]([O-])c2C)cc1 | > 100 µM | > 100 µM | 77.8 µM (≈ 24.3 µg/mL) | inactive | < 4.00 | 0%
8 | Cc1ccc(S(=O)(=O)N/N=C/c2no[n+]([O-])c2C)cc1 | > 100 µM | > 100 µM | 0.36 µM (≈ 0.107 µg/mL) | inactive | < 4.00 | 8.38%
9 | Cc1c(/C=N/NS(=O)(=O)c2ccc(C(C)(C)C)cc2)no[n+]1[O-] | > 100 µM | > 100 µM | 287 µM (≈ 97.1 µg/mL) | inactive | < 4.00 | 74.8%
